From PubChem BioAssay
This is a sample that favours compounds with a hit; in the whole collection about 1.3% have one here.
NRP1-CendR mod – modulators of CendR peptide binding to NRP-1, primary screen, biochemical, fluorescence polarization, uHTS | FAM-RPARPAR peptide binding to NRP-1 | inhibition, % at 25 µM | 360,000 compounds, 0.85% hits | AID 602438, 2012;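 active = inhibition or corrected inhibition above about 18%, plus a signal ratio from 0.5 to 1.5, limit read from the data, passing the limit was not always enough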
Target sequence (O14786 whole entry, looked up): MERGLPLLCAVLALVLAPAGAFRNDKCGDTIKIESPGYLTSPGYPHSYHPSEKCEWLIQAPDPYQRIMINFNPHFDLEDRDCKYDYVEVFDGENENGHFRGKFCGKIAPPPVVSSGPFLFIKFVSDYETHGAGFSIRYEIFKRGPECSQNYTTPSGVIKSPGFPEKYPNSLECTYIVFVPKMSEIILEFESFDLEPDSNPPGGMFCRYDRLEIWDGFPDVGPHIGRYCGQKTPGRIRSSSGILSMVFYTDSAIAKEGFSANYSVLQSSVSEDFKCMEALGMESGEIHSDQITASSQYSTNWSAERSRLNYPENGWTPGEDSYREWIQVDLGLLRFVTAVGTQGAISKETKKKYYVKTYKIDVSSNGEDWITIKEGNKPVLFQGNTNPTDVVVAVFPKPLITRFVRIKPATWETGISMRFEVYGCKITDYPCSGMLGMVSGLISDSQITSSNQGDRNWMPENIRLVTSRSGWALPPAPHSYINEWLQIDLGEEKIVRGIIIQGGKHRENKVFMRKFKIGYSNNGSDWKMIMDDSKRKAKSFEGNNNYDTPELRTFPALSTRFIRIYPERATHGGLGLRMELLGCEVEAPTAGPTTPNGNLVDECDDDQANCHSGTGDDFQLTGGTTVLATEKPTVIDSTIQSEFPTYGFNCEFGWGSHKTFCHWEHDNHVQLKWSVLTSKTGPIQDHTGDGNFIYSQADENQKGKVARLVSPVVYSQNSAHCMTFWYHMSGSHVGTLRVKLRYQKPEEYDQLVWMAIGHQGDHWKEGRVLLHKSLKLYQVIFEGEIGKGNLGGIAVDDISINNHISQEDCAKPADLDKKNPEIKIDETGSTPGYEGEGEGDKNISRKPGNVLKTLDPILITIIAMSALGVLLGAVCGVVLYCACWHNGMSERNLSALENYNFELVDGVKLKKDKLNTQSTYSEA
Tn6 DDE FP – inhibitors of Tn6 peptide binding to fibrin DD(E), primary screen, biochemical, fluorescence polarization, human fibrin, Tn6 probe | 370,000 compounds, 0.21% hits | Fibrin DD(E) TRITC-Tn6 fluorescence polarization displacement | inhibition, % at 8.3 µM;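 active = inhibition above a per-campaign cutoff: mean of compounds within control limits plus 3 SD, cut at about 15% in these data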
DDE Tn7 FP inh – inhibitors of Tn7 peptide binding to fibrin DD(E), primary screen, biochemical, fluorescence polarization, human fibrin, Tn7 probe; Fibrinogen beta chain (Homo sapiens), P02675; FP displacement of FITC-Tn7 peptide from fibrin DD(E); 0% = median of compound wells per plate; inhibition, % at 8.3 µM; 370,000 compounds, 0.13% hits;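 active = inhibition above the mean of compounds falling within the control limits plus 3 SD of them, cut at about 14% in these data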
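Test system – human fibrin DD(E) · Times – 10 min preincubation, 3 h with tracer, room temperature · Detection – fluorescence polarization of the labelled Tn7 tracer · Measure – percent inhibition normalized to high-control wells · Benchmarks – high control wells with 10 µM unlabelled Aha-Tn7 peptide (full inhibition) · Repeats – singlicate testing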
aDG glyco act – activators of alpha-DG glycosylation, primary screen, uHTS, Pro5-aDG cells, AlphaScreen | alpha-DG glycosylation AlphaScreen (IIH6); 0% Pro5, 100% B10-LARGE cell signal | activation, % at 10 µM | 360,000 compounds, 0.22% hits | AID 624168, 2012;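 active = activation of at least 8% versus controls, or a plate z-score of at least 8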;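 also: Pro5 are CHO cells carrying HIG-tagged alpha-DG that lacks glycosylation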
Numbers stand for hits; 0 = inactive; - = no result shown; + = active, no number.

SMILES | NRP1-CendR mod | Tn6 DDE FP | DDE Tn7 FP inh | aDG glyco act
Cc1ccc(-n2[nH]c(C)c(C=Nc3ccc4[nH]c(=O)[nH]c4c3)c2=O)cc1 | 30 | 0 | 0 | 0
CNc1nc(-c2ccc3c(c2)CCN3C(=O)c2ccccc2F)c(C)s1 | 0 | 0 | 0 | 0
CCOC(=O)C1CCN(C(=O)c2ccc(Cl)c(S(=O)(=O)N3CCCC3)c2)CC1 | 30.4 | 0 | 0 | 0
COC(=O)[C@H](CC(C)C)NS(=O)(=O)N(Cc1ccccc1)[C@@H](CC(C)C)C(=O)OC | 28 | 0 | 0 | 0
O=C1C2C(CC3c4ccccc4CCN32)CN1c1ccccc1 (configuration not stated) | - | 0 | 0 | -
COc1cccc2c1NC(C(=O)O)C1CC=CC21 (configuration not stated) | 42 | - | - | 0
Cc1ccc(NC2=CC(=O)C(=O)c3ccccc32)c(C)c1 | 0 | 0 | 0 | 6.5
Cc1ccccc1C(=O)Oc1cccc(Nc2ncnc3ccccc23)c1 | 0 | 0 | 0 | 6.3
CN(CC(=O)Nc1ccc(F)cc1)C(=O)c1ccc(OCc2cn3ccccc3n2)cc1 | 27.0 | 0 | 0 | 0
CCOC(=O)C[C@H]1c2ccc(C(F)(F)F)cc2S(=O)(=O)N1C(C)(C)C | 21.8 | 0 | 0 | 0
CCn1c2ccccc2c2cc(NC(=O)COC(=O)c3ccc(F)cc3F)ccc21 | - | 0 | 0 | -
CC(=O)Nc1c2c3c(cccc3n(C)c1=O)C(=O)c1ccccc1-2 | 53 | 0 | 0 | 0
COCCNC(=O)C1(C)CCCN(Cc2csc(-c3ccc(Cl)cc3)n2)C1 (configuration not stated) | 0 | - | - | 0
COC(=O)[C@@]12CCCCN1[C@H](c1ccc(-c3ccc4c(c3)OCO4)cc1)[C@H]1C(=O)N(C)C(=O)[C@H]12 | 30 | 0 | 0 | 0
C=CCCC(=O)N1CCC(C(=O)NCC2COc3ccccc3O2)CC1 (configuration not stated) | - | 0 | 0 | -
Cn1c(NC(=O)c2ccccc2)nc(Cc2ccccc2)c1Cc1ccccc1 | - | 0 | 0 | -
CCC(=O)Nc1cc2c3c(c1)CCC(=O)N3CCC2 | 25.7 | 0 | 0 | 0
Cc1c(O)ccc(/C=N/Nc2ncccc2[N+](=O)[O-])c1O | 0 | 0 | 0 | 5.8
O=C(COc1ccccc1O)N1CCN(C(=O)c2ccco2)CC1 | 32.4 | 0 | 0 | 0
C=CCN=C(NC#N)SCc1ccccc1 | 36 | 0 | 0 | 0
CCN(CC(=O)Nc1ccccc1C(F)(F)F)CC(=O)c1[nH]c(C)c(C(C)=O)c1C | 0 | 0 | 0 | 0
CCN(CC)C(=O)Cn1cc(S(=O)(=O)CC(=O)NCc2ccccc2)c2ccccc21 | 0 | 0 | 0 | 0
CC1=C(C(=O)N2CCOCC2)CC(CC(=O)NCCc2ccccn2)C(=O)N1Cc1ccccc1 (configuration not stated) | 26 | 0 | 0 | 0
Nc1nc(-c2ccccn2)nc(N)c1Cc1ccccc1F | 0 | 0 | 0 | 0
Cc1cc(N2CCCC2=O)ccc1S(=O)(=O)NC1CCCCC1 | 21 | 0 | 0 | 0
SMILES | NRP1-CendR mod | Tn6 DDE FP | DDE Tn7 FP inh | aDG glyco act
CCOC(=O)C1CCN(Cc2cccc(OC)c2)CC1 | 0 | 0 | 0 | 0
C=CCN(c1ccccc1OC)S(=O)(=O)c1cccc(C(=O)NCC(c2ccc(OC)cc2)N2CCCC2)c1 (configuration not stated) | 0 | 0 | 0 | 0
Nc1ccn([C@@H]2O[C@H](C(=O)NCc3ccc4c(c3)OCO4)[C@@H](O)[C@H]2O)c(=O)n1 | 26.5 | 0 | 0 | 0
Cc1nnc(NC(=O)c2cc(S(=O)(=O)N(C)C)ccc2N2CCCC2)s1 | 23 | 0 | 0 | 0
Nc1nc2c(ncn2[C@@H]2O[C@H](C(=O)N[C@H](Cc3ccccc3)C(=O)NCc3ccc4c(c3)OCO4)[C@@H](O)[C@H]2O)c(=O)[nH]1 | - | 0 | 0 | -
O=[N+]([O-])c1ccc(CN2CCOCCOCCN(Cc3ccc([N+](=O)[O-])cc3Cl)CCOCC2)c(Cl)c1 | - | 0 | 0 | -
O=C(CC1SC2=NCCN2C1=O)Nc1ccc(Cl)cc1 (configuration not stated) | 27.0 | 0 | 0 | 0
CCC(=Nc1ccc(N)cc1)C1=C(O)C(C(=O)OC)C(C)(C)CC1=O (configuration not stated) | 0 | 125 | 0 | 0
CCn1nc(C)c(CN2CCC(n3nccc3NC(=O)Cc3ccccc3)CC2)c1C | 21 | 0 | 0 | 0
CN(C)c1ccc(Cl)cc1N | 27.6 | 0 | 0 | 0
CCCCNC(=O)C(NC(=O)c1cccnc1OC)C(=O)c1ccccc1 (configuration not stated) | 0 | 0 | 0 | 0
O=C1CCCN1c1ccc(S(=O)(=O)NCCOc2ccccc2)cc1 | 0 | 0 | 0 | 0
COc1ccccc1N1CCN(CC(=O)c2c[nH]c3ccccc23)CC1 | 0 | 0 | 0 | 0
COc1ccccc1C(=O)N1CCN(C(=O)[C@@H](Cc2ccccc2)NC(=O)[C@H]2O[C@@H](n3ccc(=O)[nH]c3=O)[C@H](O)[C@@H]2O)CC1 | - | 0 | 0 | -
COc1ccc(/C=N\NS(=O)(=O)c2ccc(Br)cc2)cc1COc1ccccc1[N+](=O)[O-] | 0 | 0 | 0 | 0
O=C(CN1C(=O)NC2(CCCC2)C1=O)Nc1ccc(Cl)c(C(F)(F)F)c1 | 0 | 0 | 0 | 0
CC(C)[C@H](CO)Nc1nc(NCc2ccc(S(N)(=O)=O)cc2)c2ncn(C(C)C)c2n1 | 0 | 0 | 0 | 0
COc1ccccc1CCn1cnc(-c2ccc(OC)c(OC)c2)c1CC(C)C | - | 0 | 0 | -
CCc1nc2ccc(C(=O)NC3CCN(Cc4ccccc4)CC3)cn2c1N(C)Cc1cccs1 | 0 | 0 | 0 | 0
CC(=O)NC(CC(=O)Nc1cccc(S(=O)(=O)N2CCOCC2)c1)c1ccccc1 (configuration not stated) | 24.4 | 0 | 0 | 0
COc1cc(C(=O)NCC(=O)NNC(=O)CN(C)S(=O)(=O)c2ccc(Cl)cc2)cc(OC)c1OC | 27 | 0 | 0 | 0
COc1ccc2c3c(cccc13)N(C)N=C2C | 63 | 0 | 0 | 0
O=C(c1cccc(NC2=NC3CS(=O)(=O)CC3S2)c1)N1CCN(c2ccc(F)cc2)CC1 (configuration not stated) | 0 | 0 | 0 | 0
Cc1ccc(-n2nnnc2-c2cnc(-c3cccnc3)nc2C(F)(F)F)cc1 | 19.6 | 0 | 0 | 0
CCOc1ccc(C(=O)OCC(=O)Nc2ccc3c(c2)OCCO3)cc1OC | 25 | 0 | 0 | 0
SMILES | NRP1-CendR mod | Tn6 DDE FP | DDE Tn7 FP inh | aDG glyco act
CCOC(=O)C1CSCCS(=O)(=O)N1Cc1ccc(F)cc1 (configuration not stated) | - | 0 | 0 | -
CS(=O)(=O)N1CCN(c2ccccc2NC(=O)Cc2ccc(Cl)cc2)CC1 | 27.8 | 0 | 0 | 0
COC(=O)[C@H](Cc1ccccc1)N1CC=CS1(=O)=O | - | 0 | 0 | -
CC1(OC(=O)c2cccs2)C(=O)C=C2C=C3CCCN3C=C2C1=O (configuration not stated) | 41.0 | - | - | 0
O=C(NCCc1ccccc1Cl)[C@@H]1CCCN1C(=O)[C@@H](NC(=O)N1CCOCC1)c1ccccc1 | - | 0 | 0 | -
COc1ccc(S(=O)(=O)NC2CC2)cc1Br | 27 | 0 | 0 | 0
O=C(NCC1CCCO1)C1CCN(C2CCN(CCCC3CCCC3)CC2)CC1 (configuration not stated) | 0 | 0 | 0 | 0
O=C(CN1C(=O)c2ccccc2S1(=O)=O)NCCSCc1c(F)cccc1Cl | 24.1 | 0 | 0 | 0
Cc1cccnc1NC(=O)c1ccco1 | 21.6 | 0 | 0 | 0
COc1cccc(CNC(=O)[C@H]2CCCN2C(=O)[C@H]2CCCN2C(=O)N2CCCCC2)c1 | - | 0 | 0 | -
COc1ccc(Cc2[nH]n3c(=O)cc(C(C)C)nc3c2-c2ccccc2)cc1 | 18 | 0 | 0 | 0
CN(C)c1ccc(C(=O)NCCc2ccccc2-c2ccccc2CCC(=O)NCc2ccccc2)cc1 | - | 0 | 0 | -
